What was measured:
4T1 tumor-bearing mice [1] = test: In vivo biological distribution analysis; set-up: species or system BALB/c mice; settings: DiR 1 mg kg^−1 s.c. near the tumor, n = 3
Procedure, shortened: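 4T1 tumor-bearing mice (tumor about 200 mm3) were randomised (n = 3) to free near-infrared dye DiR at 1 mg kg-1 or hydrogel-loaded DiR at the equivalent dose, injected s.c. near the tumor at 100 μL/20 g. Anaesthetised mice were imaged live at 1, 6, 12, 24, 48 and 96 h (λex 748 nm, λem 780 nm). At 96 h, mice were euthanised and organs collected.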

4T1 tumor-bearing mice [2] = test: In vivo anti-tumor research in 4T1 tumor-bearing mice; set-up: species or system BALB/c mice
Procedure, shortened: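 Female BALB/c mice (6 weeks, 16–18 g) received 4T1 cells (1 × 10^7 cells per mL, 100 μL) s.c. into the right forelimb axilla. At about 100 mm3 tumor volume, mice were randomised (n = 5) to saline, free drug, or drug-loaded hydrogel (1 mg mL-1 drug : 20 mg mL-1 peptide). Dosing was s.c. near the tumor at 100 μL/20 g, giving […], on day 1. Weight and tumor volume were recorded. Tumors and organs were taken at day 7, formalin-fixed, H&E and TUNEL stained.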

Row | Structure (SMILES) | ex vivo fluorescence distribution in tumor and organs (4T1 tumor-bearing mice [1]; 96 hours after administration) | in vivo fluorescence over time (4T1 tumor-bearing mice [1]; live imaging 1–96 hours) | tumor growth inhibition (4T1 tumor-bearing mice [2]; 7 days, versus NS group, n = 5) | body weight of mice at start (4T1 tumor-bearing mice [2]; day 1, s.c. near the tumor, DOX 1 mg mL^−1, 100 μL/20 g, n = 5) [g] | histology of major organs (H&E) (4T1 tumor-bearing mice [2]; heart, liver, spleen, lung, kidney after 7 days of treatment) | body weight of mice at end (4T1 tumor-bearing mice [2]; within 7 days, s.c. near the tumor, DOX 1 mg mL^−1, 100 μL/20 g, n = 5) [g]
1 | CCCCCCCCCCCCCCCCCCN1/C(=C/C=C/C=C/C=C/C2=[N+](CCCCCCCCCCCCCCCCCC)c3ccccc3C2(C)C)C(C)(C)c2ccccc21.[I-] [DiR] | widespread fluorescence distribution | rapidly decreased over time |  |  |  | 
2 | COc1cccc2c1C(=O)c1c(O)c3c(c(O)c1C2=O)C[C@@](O)(C(=O)CO)C[C@@H]3O[C@H]1C[C@H](N)[C@H](O)[C@H](C)O1 [DOX, doxorubicin] |  |  | significant tumor growth inhibition | 18.8 | significant necrosis of heart and liver cells | 16.9

— paper PMC11533052 (Nanoscale Advances, 2024)
